The values below come from ChEMBL document CHEMBL4622869, “Discovery and structure-activity relationships study of positive allosteric modulators of the M3 muscarinic acetylcholine receptor” (Bioorg Med Chem, 2020).

The target of series [1] is Muscarinic acetylcholine receptor M3 (Rattus norvegicus) (UniProt P08483). Put plainly: Positive allosteric modulation of muscarinic acetylcholine receptor M3 in Sprague-Dawley rat urinary bladder assessed as increase in 8 Hz electrical field stimulation-induced bladder contraction by measuring tension of isolated bladder contraction at 3 uM (reference value: 2.21 +/- 0.26 g). The gist of the method: (§1)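 Female Sprague-Dawley rats, 9–10 weeks old. Longitudinal bladder strips (~10×2 mm) in Krebs at 37°C, gassed with 95% O2/5% CO2. EFS at 8 Hz, 10 s trains, 0.3 ms pulses, voltage set to give about half-maximal response. Drug added cumulatively at 1, 3 and 10 μM, 10 stimulations per concentration. Contraction = peak minus basal tone, averaged over the last 3 contractions and compared with pre-drug value (n=7).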

Series [2] deals with T1, Muscarinic acetylcholine receptor M4 (Homo sapiens) (UniProt P08173).
T1 sequence (whole entry): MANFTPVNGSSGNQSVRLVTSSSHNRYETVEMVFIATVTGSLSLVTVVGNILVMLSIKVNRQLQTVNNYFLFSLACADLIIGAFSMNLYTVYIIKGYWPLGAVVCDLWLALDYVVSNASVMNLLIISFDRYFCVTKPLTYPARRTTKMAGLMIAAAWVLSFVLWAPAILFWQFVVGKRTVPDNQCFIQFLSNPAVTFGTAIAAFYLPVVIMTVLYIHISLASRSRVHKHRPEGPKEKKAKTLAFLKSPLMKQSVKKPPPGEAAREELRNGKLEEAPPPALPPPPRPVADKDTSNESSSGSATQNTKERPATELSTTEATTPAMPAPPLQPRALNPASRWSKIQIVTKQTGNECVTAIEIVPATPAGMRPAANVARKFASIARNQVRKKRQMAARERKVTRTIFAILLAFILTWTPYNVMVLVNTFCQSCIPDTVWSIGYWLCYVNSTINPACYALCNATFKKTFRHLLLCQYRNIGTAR
Put plainly: Positive allosteric modulation of recombinant human muscarinic acetylcholine receptor M4 expressed in CHOK1 cells coexpressing G-alpha16 assessed as increase in carbachol-induced intracellular calcium flux at 10 uM preincubated for 5 mins followed by carbachol addition by Fluo4-AM dye based FLIPR assay relative to carbachol. The note with it: CHO-K1. In kind it is functional, cell-based. The gist of the method:
(§2)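 CHO-K1 cells stably expressing human or rat M1–M5; M2 and M4 lines also co-express human Gα16. Cells loaded with 3.1 μM Fluo-4 AM in HBSS/20 mM HEPES pH 7.5/BSA/2.5 mM probenecid for ~2 h at room temperature. Test substance at 10 μM final, then carbachol (0.0024 nM–100 μM) ~5 min later; Ca2+ read by FLIPR Tetra. Fold shift = carbachol EC50 without / with test substance, from logistic fits.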

The target of series [3] is Muscarinic acetylcholine receptor M3 (Homo sapiens) (UniProt P20309). Nature of the series: Positive allosteric modulation of recombinant human muscarinic acetylcholine receptor M3 expressed in CHOK1 cells assessed as increase in carbachol-induced intracellular calcium flux preincubated for 5 mins followed by carbachol addition by Fluo4-AM dye based FLIPR assay. The class given is functional, cell-based. Particulars: CHO-K1. The gist of the method: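 Human M3 in CHO-K1 cells, Fluo-4 AM loaded (3.1 μM, ~2 h, room temperature). Test substance at 0.01–30 μM added ~5 min before a carbachol concentration series (0.0024 nM–100 μM); Ca2+ flux read on FLIPR Tetra to give carbachol concentration-response curves, with DMSO as vehicle.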
For orientation: A change in cytosolic calcium serves as a functional read-out for many receptors and channels.

Series [4] deals with T2, Muscarinic acetylcholine receptor M2 (Homo sapiens) (UniProt P08172).
T2 sequence (whole entry): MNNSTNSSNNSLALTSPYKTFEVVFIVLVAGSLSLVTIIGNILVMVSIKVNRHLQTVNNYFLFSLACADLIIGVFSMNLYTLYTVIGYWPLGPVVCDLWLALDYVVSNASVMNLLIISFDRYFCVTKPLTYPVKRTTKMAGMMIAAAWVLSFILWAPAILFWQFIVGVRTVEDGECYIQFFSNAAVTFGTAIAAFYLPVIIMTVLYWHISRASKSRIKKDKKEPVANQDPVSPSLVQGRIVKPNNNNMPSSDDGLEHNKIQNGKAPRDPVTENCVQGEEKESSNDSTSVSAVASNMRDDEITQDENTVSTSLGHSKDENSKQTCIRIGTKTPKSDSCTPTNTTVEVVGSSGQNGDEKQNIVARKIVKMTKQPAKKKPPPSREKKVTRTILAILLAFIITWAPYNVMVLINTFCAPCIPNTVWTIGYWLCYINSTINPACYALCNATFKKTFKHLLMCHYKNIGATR
Nature of the series: Positive allosteric modulation of recombinant human muscarinic acetylcholine receptor M2 expressed in CHOK1 cells coexpressing G-alpha16 assessed as increase in carbachol-induced intracellular calcium flux at 10 uM preincubated for 5 mins followed by carbachol addition by Fluo4-AM based FLIPR assay relative to carbachol. The class given is functional, cell-based. The note with it: CHO-K1. In short, it runs like this:
as §2

Series [5] in a line: Cmax in Crl:CD(SD) rat at 1 mg/kg, po measured up to 24 hrs by LC-MS/MS analysis. The class given is ADME, organism-based. Set-up: dose 1 mg/kg, route oral. The note with it: in vivo. In short, it runs like this: (§3)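 Male Crl:CD(SD) rats, 8 weeks old, food deprived (n=4); iv 0.3 mg/kg or po 1 mg/kg in DMF/propylene glycol/water for injection (1/1/8) containing 1 M NaOH (2 equivalents). Plasma sampled to 24 h, assayed by validated LC-MS/MS. Parameters from each animal by noncompartmental analysis, reported as means.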

For series [6], the target named is T3, Muscarinic acetylcholine receptor M5 (Rattus norvegicus) (UniProt P08911).
T3 sequence (whole entry): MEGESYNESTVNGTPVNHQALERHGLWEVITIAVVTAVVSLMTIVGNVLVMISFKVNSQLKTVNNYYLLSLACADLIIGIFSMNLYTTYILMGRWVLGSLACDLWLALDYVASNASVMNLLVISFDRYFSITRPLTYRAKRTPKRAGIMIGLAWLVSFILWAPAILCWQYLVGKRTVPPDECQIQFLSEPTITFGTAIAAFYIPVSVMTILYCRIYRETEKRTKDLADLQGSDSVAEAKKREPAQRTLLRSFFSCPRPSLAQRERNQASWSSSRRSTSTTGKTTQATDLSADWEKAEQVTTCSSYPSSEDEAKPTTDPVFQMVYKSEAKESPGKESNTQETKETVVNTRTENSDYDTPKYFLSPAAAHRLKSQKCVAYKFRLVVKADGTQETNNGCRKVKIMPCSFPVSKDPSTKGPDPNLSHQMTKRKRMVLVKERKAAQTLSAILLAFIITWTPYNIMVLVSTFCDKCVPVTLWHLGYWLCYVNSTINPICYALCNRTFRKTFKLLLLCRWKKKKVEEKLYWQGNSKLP
Nature of the series: Positive allosteric modulation of recombinant rat muscarinic acetylcholine receptor M5 expressed in CHOK1 cells assessed as increase in carbachol-induced intracellular calcium flux at 10 uM preincubated for 5 mins followed by carbachol addition by Fluo4-AM dye based FLIPR assay relative to carbachol. In kind it is functional, cell-based. The note with it: CHO-K1. The gist of the method: as §2

The nature of series [7]: AUCinfinity in Crl:CD(SD) rat at 1 mg/kg, po measured up to 24 hrs by LC-MS/MS analysis. Further details: dose 1 mg/kg, time infinity, route oral. The class given is ADME, organism-based. Particulars: in vivo. The gist of the method: as §3
The target in series [8] is Muscarinic acetylcholine receptor M3 (Rattus norvegicus) (UniProt P08483). Put plainly: Positive allosteric modulation of muscarinic acetylcholine receptor M3 in Sprague-Dawley rat urinary bladder assessed as increase in 8 Hz electrical field stimulation-induced bladder contraction by measuring tension of isolated bladder contraction at 10 uM (reference value: 2.21 +/- 0.26 g). In short, it runs like this:
as §1

Sequence of Muscarinic acetylcholine receptor M3 (Rattus norvegicus) (P08483 whole entry, looked up): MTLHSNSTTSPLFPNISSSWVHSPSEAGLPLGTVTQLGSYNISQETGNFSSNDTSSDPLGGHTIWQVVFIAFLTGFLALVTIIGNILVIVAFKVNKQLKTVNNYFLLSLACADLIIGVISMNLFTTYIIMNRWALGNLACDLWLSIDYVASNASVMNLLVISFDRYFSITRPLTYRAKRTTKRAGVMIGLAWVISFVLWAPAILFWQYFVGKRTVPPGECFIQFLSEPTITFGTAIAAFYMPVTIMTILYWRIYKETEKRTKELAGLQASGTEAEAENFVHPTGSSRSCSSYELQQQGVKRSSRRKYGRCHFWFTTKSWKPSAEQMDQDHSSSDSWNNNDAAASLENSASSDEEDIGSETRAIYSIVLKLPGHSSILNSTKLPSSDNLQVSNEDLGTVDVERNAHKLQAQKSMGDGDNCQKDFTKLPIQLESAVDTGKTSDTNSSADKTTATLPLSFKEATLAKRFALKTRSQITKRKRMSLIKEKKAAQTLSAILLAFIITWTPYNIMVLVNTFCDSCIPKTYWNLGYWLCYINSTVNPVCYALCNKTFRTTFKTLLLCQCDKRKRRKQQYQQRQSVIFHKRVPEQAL
Sequence of Muscarinic acetylcholine receptor M3 (Homo sapiens) (P20309 whole entry, looked up): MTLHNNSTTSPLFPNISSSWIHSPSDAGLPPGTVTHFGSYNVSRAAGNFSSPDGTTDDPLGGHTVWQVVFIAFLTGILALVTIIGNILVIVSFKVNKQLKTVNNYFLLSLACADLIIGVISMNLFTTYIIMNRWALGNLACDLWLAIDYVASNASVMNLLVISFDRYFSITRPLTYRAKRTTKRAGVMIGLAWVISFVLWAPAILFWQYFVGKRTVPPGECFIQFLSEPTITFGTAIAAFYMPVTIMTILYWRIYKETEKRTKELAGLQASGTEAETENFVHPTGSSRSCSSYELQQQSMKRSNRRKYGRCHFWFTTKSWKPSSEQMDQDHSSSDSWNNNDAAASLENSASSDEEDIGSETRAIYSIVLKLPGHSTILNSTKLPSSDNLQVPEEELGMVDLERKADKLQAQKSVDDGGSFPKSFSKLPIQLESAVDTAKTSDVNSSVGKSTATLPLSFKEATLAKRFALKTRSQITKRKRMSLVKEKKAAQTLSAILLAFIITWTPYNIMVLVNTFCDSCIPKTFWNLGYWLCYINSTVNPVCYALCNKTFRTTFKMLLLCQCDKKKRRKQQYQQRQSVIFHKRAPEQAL

What is called Cmax is the maximum level reached in the sampled fluid or tissue. For orientation: AUC(0-inf) means total exposure, with the tail of the curve extrapolated. Regarding `CC[C@@H]1CCCN1Cc1sc(NC(=O)c2cnc(N3CCC(C(=O)O)CC3)cn2)nc1-c1ccc(OC)c(C(F)(F)F)c1.Cl.Cl`, the Activity in series [1] is 2.79 g; in series [3], “Dose-dependent effect”; in series [8], 3.49 g. The fold change (FC) in series [2] worked out at 1; in series [4], 1.3; in series [6], 110. In series [5], this compound had a Cmax of 85.3 ng/mL. This compound gave an area under the curve AUC(0-inf) in series [7] of 209 ng·h/mL.
